Shown are actives, neighbours in structure and some others; about 2% of the full set was active somewhere.
ABHD4 inh = inhibits mouse alpha/beta hydrolase domain 4 | purified mABHD4, FP-Rh probe fluorescence polarization | inhibition, % at 8.92 µM | AID 720543 | Q8VD66 | actives 0.54% (n = 370,000);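 active means inhibition exceeding the mean over every tested compound plus 3 SD, cut at about 30% in these data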
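Test system: mouse ABHD4 enzyme, wild type. Reagent: FP-Rh fluorescent activity-based probe, added after compound pre-incubation. Timing: pre-incubation 45 min, probe exposure 60 min, at 25 °C. Technique: FP readout, ex 525 nm / em 598 nm. Benchmarks: high control S159A mutant with DMSO, low control median of compound wells.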
TDP2 inh = blocks human TDP2 phosphodiesterase activity | O95551 | recombinant TDP2, T5PNP hydrolysis, p-nitrophenol absorbance 415 nm | inhibition, % at 12.8 µM | actives 0.34% (n = 370,000);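 active means inhibition above the mean of all tested compounds plus 3 SD, set per campaign, cut at about 25% in these data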
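Test system: human TDP2 enzyme; Input: 120 nM TDP2 per well; Buffer or medium: Mg2+-containing Tris-HCl buffer, pH 7.5; Reagent: 5 mM T5PNP; Dosing: 12.8 µM single point, 1% DMSO; Incubation: reaction 2 h, 37 °C; Detection: p-Nitrophenol epi absorbance; Read-out: % inhibition relative to enzyme-containing and enzyme-free wells; Replicates: single well per compound.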
TCR-CD3 inh = blocks the human TCR-CD3 interaction. TAMRA-labeled TCR probe fluorescence, biochemical. inhibition, % at 9.4 µM. AID 651800. actives 0.37% (n = 360,000);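 further: recombinant mutant TCR 2C K166C tagged with TAMRA read by polarization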
PAD4 inh = blocks human protein arginine deiminase 4. recombinant PAD4, RCA probe fluorescence polarization. inhibition, % at 6.36 µM. actives 0.41% (n = 330,000);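 active means percent inhibition above a cutoff equal to the mean of all tested compounds plus 3 SD, cut at about 15% in these data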
Target sequence (Q9UM07 whole entry, looked up): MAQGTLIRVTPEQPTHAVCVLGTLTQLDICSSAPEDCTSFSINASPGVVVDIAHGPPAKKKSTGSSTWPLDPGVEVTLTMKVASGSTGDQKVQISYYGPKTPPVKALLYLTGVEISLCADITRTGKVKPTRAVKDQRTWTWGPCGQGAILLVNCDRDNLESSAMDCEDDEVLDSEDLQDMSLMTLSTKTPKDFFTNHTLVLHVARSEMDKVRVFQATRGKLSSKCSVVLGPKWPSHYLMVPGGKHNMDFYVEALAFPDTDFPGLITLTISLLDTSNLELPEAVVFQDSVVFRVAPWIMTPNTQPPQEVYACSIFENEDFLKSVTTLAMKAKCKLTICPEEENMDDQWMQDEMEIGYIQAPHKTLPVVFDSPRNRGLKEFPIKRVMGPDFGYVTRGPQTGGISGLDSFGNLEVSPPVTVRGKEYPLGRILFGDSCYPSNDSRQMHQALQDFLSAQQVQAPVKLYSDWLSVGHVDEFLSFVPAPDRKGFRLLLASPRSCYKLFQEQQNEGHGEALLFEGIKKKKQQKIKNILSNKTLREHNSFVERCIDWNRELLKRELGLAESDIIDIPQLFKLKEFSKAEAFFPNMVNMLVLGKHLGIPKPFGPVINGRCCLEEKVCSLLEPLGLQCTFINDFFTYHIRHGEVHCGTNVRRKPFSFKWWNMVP
HTRA1 inhibitor = blocks human HTRA1 serine peptidase | Q92743 | recombinant HTRA1, FP-rhodamine activity-based probe, fluorescence polarization | inhibition, % at 5.96 µM | actives 0.5% (n = 340,000); in the data active means inhibition above about 36%
SIAE primary = human SIAE inhibition, primary screen | Q9HAT2 | SIAE FP-Rh probe binding, fluorescence polarization | inhibition, % at 9.66 µM | actives 0.69% (n = 370,000) | AID 1053197;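 active means inhibition above a cutoff: mean of compounds within the control limits plus 3 SD of those, cut at about 17% in these data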
BSA probe FL = counter-screen for TCR-CD3 interaction inhibitors: BSA probe | TAMRA-labeled BSA probe fluorescence counterscreen | inhibition, % at 9.4 µM | shares compounds with TCR-CD3 inh | AID 652035 | actives 10% (n = 1,200); in the data active means inhibition above about 23%
TCR-CD3 conf = confirmation of human TCR-CD3 interaction inhibitors; shares compounds with TCR-CD3 inh; inhibition, % at 9.4 µM; TAMRA-labeled TCR probe fluorescence binding assay; actives 48% (n = 1,200)
Hits are given with their value; n = inactive; x = no result given; ! = not confirmed by another sample. Unless noted, no stated cut-off is given here; in the data, active means inhibition above about 19%; inactive means the rest.

SMILES	ABHD4 inh	TDP2 inh	TCR-CD3 inh	PAD4 inh	HTRA1 inhibitor	SIAE primary	BSA probe FL	TCR-CD3 conf
Cc1ccccc1OCc1nc(-c2ccc(NC(=O)c3cccs3)cc2)no1	n	n	28	n	n	n	n	n
CN(C)/C=N/NC(=O)c1ccccc1	n	n	n	n	n	n	x	x
CC(=O)N1N=C(c2cccc(NS(C)(=O)=O)c2)CC1c1cccs1 (centres undefined)	n	n	n	n	n	n	x	x
COc1ccc(OCC(=O)N2CCC(n3nccc3NC(=O)C3CC3)CC2)cc1	n	n	20.5	n	n	n	n	n
CN(c1ccccc1)S(=O)(=O)c1ccc2c(c1)oc(=O)n2C	n	n	n	n	n	n	x	x
Cc1cc2c(nc1C)CCCN2Cc1ccccn1	n	n	39.5	x	x	n	38.7	34.3
CCc1ccc(NC2CC(=O)N(CCc3ccc(OC)c(OC)c3)C2=O)cc1 (centres undefined)	n	n	n	n	n	n	x	x
O=S(=O)(c1ccc2nc(-c3ccccc3)[nH]c2c1)N1CCN(c2cccc(Cl)c2)CC1	n	n	68.5	n	n	n	27.1	45.5
Cc1ccc(S(=O)(=O)Nc2ccc(N=Nc3ccc(O)cc3)cc2)cc1	n	n	n	n	n	n	x	x
O=C(NC(NC(=S)Nc1cccc(C(=O)O)c1)C(Cl)(Cl)Cl)OCc1ccccc1 (centres undefined)	n	n	n	n	n	n	x	x
CC1CCCC(NC(=O)CNC(=S)N(Cc2ccccc2)Cc2cccs2)C1C (centres undefined)	n	n	n	n	n	n	x	x
COc1ccc(NC(=S)NC(NC(=O)c2ccccc2Cl)C(Cl)(Cl)Cl)c([N+](=O)[O-])c1 (centres undefined)	n	n	n	n	n	n	x	x
CCN1CCN(Cc2ccc(NC(=O)c3ccc(C)c(NC(=O)c4c[nH]c5cc(C(F)(F)F)ccc5c4=O)c3)cc2C(F)(F)F)CC1	n	n	24	n	n	n	n	21!
CCc1ccc(C(=O)Cn2ncc(Cl)c(Cl)c2=O)cc1	n	n	n	n	n	n	x	x
COc1ccc(-c2cnnn2-c2ccc(NC(=O)c3ccc(S(=O)(=O)N4CCCCC4)cc3)cc2)cc1	n	n	24.0	n	n	n	28.7	39.0
O=C(O)c1ccc(NC(=O)c2ccc3c(c2)C(=O)N(c2ccccc2)C3=O)cc1	n	n	n	n	n	n	x	x
COc1ccc(/C=N/OC(=O)Nc2ccc(Cl)cc2)c(OC)c1	n	n	n	n	n	n	x	x
O=C(Nc1ccc(Cl)c(Cl)c1)Oc1ccc(NC(=O)c2ccco2)cc1	n	n	39.8	n	n	n	n	n
CCN(CC)S(=O)(=O)c1cccc(C(=O)N/N=C(\C)c2ccc(O)cc2O)c1	n	n	41.2	n	n	n	n	44.4
CCCNC(=O)C(Cc1ccccc1)NC(=O)c1ccc(C(F)(F)F)cc1 (centres undefined)	n	n	22.1	n	n	n	n	n
C[C@@H]1Cn2cnc(C(=O)N3CCN(C(=O)OC(C)(C)C)CC3)c2C(=O)N1	n	n	20	x	x	n	n	n
CNC(=S)NNC(=O)c1cccn(Cc2cccc(C(F)(F)F)c2)c1=O	n	n	25.9	n	n	n	n	24.5
CC(C)CC1NC(=O)c2ccc(Cl)cc2-n2c1nc1cc(F)ccc1c2=O (centres undefined)	n	n	169.5	n	x	n	n	n
Cn1c(=O)c(C(=O)NNC(=O)c2ccccc2F)c(O)c2ccccc21	n	n	33.4	n	n	n	n	27.7
CCOc1ccc(C(=O)CCC(=O)NNC(=O)c2ccccc2O)cc1	n	n	28.9	n	n	n	n	26.2
SMILES	ABHD4 inh	TDP2 inh	TCR-CD3 inh	PAD4 inh	HTRA1 inhibitor	SIAE primary	BSA probe FL	TCR-CD3 conf
Cc1ccc(S(=O)(=O)N(C)c2ccc(OCC(=O)Nc3nc4ccccc4s3)cc2)cc1	n	n	20.7	n	n	n	n	n
O=c1c2c(-c3ccc(Cl)cc3)csc2ncn1/N=C/c1cccc([N+](=O)[O-])c1O	n	n	30.2	n	n	n	n	28.9
O=[N+]([O-])c1cccc2[nH]c(CNc3nc(N4CCOCC4)nc4c3ncn4-c3ccsc3)nc12	n	n	x	x	x	n	x	x
COC(=O)[C@]12C[C@H](CC(=O)N3CCSCC3)C(=O)N(CCc3ccc(OC)c(OC)c3)C1=C[C@H](COCc1ccccc1)O[C@@H]2C	n	n	x	x	x	n	x	x
CC[C@@H]1C/C=C\Cc2ccccc2[C@H](C(=O)C[C@@H](O)CC(C)=O)OC1=O	n	n	n	n	n	n	x	x
COc1ccccc1C(=O)NC(CCSC)C(=O)NCCCn1nc(C)cc1C (centres undefined)	n	n	n	n	n	n	x	x
Cc1noc(C)c1COc1ccc(C(=O)NNC(=O)c2ccccc2O)cc1	n	n	25.0	n	n	n	n	26.2
CCn1c(=O)c(C(=O)Nc2ncccc2O)c(O)c2ccccc21	n	n	34	n	n	n	n	n
CCN(CC)C(=O)CSc1nc2ccccc2c(=O)n1-c1cccc(OC)c1	n	n	n	n	n	n	x	x
Cc1ccccc1OCc1nc(-c2ccc(NC(=O)c3ccco3)cc2)no1	n	n	n	n	n	n	x	x
O=C(N/N=C/C1CC=CCC1)c1ccc(Cl)cc1O (centres undefined)	n	n	20.4	n	n	n	n	n
Cc1c(Cl)cccc1NC(=O)CSc1nc(=O)n(CCCN2CCOCC2)c2c1CCC2	n	n	n	n	n	n	x	x
CCc1c(C)sc(NC(=O)OC)c1C(=O)N1CCCCC1	n	n	19	n	n	n	n	n
O=C(COC(=O)c1cc(-c2cccs2)nn1-c1ccccc1)Nc1ccc(Cl)c([N+](=O)[O-])c1	n	n	45	n	n	n	n	n
Oc1ccc(/C=C/c2cc(O)cc(O)c2)cc1	n	n	n	n	n	n	x	x
CCCC(=O)NCc1ccc2c(c1)cc(C)n2C	n	n	n	n	n	n	x	x
O=C1c2ccccc2C(c2nnnn2-c2ccc3c(c2)OCCO3)N1Cc1ccco1 (centres undefined)	n	n	25.2	x	x	n	n	n
O=C(CCNS(=O)(=O)c1ccccc1)NNC(=O)C1COc2ccccc2O1 (centres undefined)	n	n	n	n	n	n	x	x
Cc1cc(C)n2nc(C(=O)OC(C)C(=O)c3ccccc3)nc2n1 (centres undefined)	n	n	n	n	n	n	x	x
COC(=O)Nc1ccc(S(=O)(=O)NNC(=O)c2c(O)c3ccccc3n(C)c2=O)cc1	n	n	55.8	n	n	n	n	24.7
